Experimental data from ChEMBL document CHEMBL1124399, “Synthesis and structure-activity studies of some disubstituted phenylisoxazoles against human picornavirus” (J Med Chem, 1989).
Converted amounts (≈) assume the structure as drawn. “And” between values parts separate entries of the source, which are not always exact repeats. Identical values can stand only once. The source made the active and inactive calls. The calls are words filed in the database; no cut-off is given here.

Tests used:
Enterovirus [1] = experiment: Minimum inhibitory concentration against rhinovirus serotype 67; format: functional
Outline: (§1)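 Rhinovirus minimum inhibitory concentration (MIC) determined in a plaque reduction assay in cell culture, testing each serotype separately.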

Enterovirus [2] = experiment: Minimum inhibitory concentration against rhinovirus serotype 89; format: functional; outline: as §1
Enterovirus [3] = experiment: Minimum inhibitory concentration against rhinovirus serotype 41; format: functional; outline: as §1
Enterovirus [4] = experiment: Minimum inhibitory concentration against rhinovirus serotype 1A; format: functional; outline: as §1
Enterovirus [5] = experiment: (§2) In vitro anti-rhinovirus activity was measured as maximum testable levels - highest concentration of compound which causes no apparent effect on the cell monolayers; format: functional
Enterovirus [6] = experiment: Minimum inhibitory concentration against rhinovirus serotype 30; format: functional; outline: as §1
Enterovirus [7] = experiment: Minimum inhibitory concentration against rhinovirus serotype 15; format: functional; conditions: Enterovirus; read-out: MIC; outline: as §1
Enterovirus [8] = experiment: Minimum inhibitory concentration against rhinovirus serotype 50; format: functional; outline: as §1
Enterovirus [9] = experiment: Concentration required to inhibit 80 percent rhinovirus cell culture; format: functional
Outline: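 MIC80 is the concentration that inhibits 80% of the rhinovirus serotypes tested. It is derived from per-serotype MICs measured by plaque reduction assay.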

Enterovirus [10] = experiment: In vitro anti-rhinovirus activity was measured as mean MIC for five serotypes, HRV-1A, -2, -22, -41, and -50; format: functional
Outline: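 Mean of plaque-reduction-assay MICs across five rhinovirus serotypes (HRV-1A, -2, -22, -41, -50), chosen to represent a range of sensitivity to this compound class.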

Enterovirus [11] = experiment: Minimum inhibitory concentration against rhinovirus serotype 86; format: functional; outline: as §1
Enterovirus [12] = experiment: Minimum inhibitory concentration against rhinovirus serotype 21.; format: functional; outline: as §1
Enterovirus [13] = experiment: Minimum inhibitory concentration against rhinovirus serotype 25; format: functional; outline: as §1
Enterovirus [14] = experiment: Minimum inhibitory concentration against rhinovirus serotype 6.; format: functional; outline: as §1
Enterovirus [15] = experiment: as §2; format: functional; remark: listed apart in the source
Enterovirus C [16] = experiment: In vitro activity against coxsackie A- 4; format: functional
Echovirus [17] = experiment: In vitr oactivity against echovirus-3; format: functional
Echovirus [18] = experiment: In vitro activity of the compound against echovirus-12
Enterovirus C [19] = experiment: In vitro activity against polioviurs-2 (Lansing); format: functional
Enterovirus C [20] = experiment: In vitro activity against polioviurs-1 (Mahoney); format: functional
Coxsackievirus [21] = experiment: In vitro activity against coxsackie B-2; format: functional
Coxsackievirus [22] = experiment: In vitro activity against coxsackie A-2; format: functional
Enterovirus [23] = experiment: Minimum inhibitory concentration against rhinovirus serotype 1B.; format: functional; outline: as §1
Echovirus [24] = experiment: In vitro activity against echovirus-4; format: functional
Echovirus [25] = experiment: In vitro activity against echovirus-12
Coxsackievirus [26] = experiment: In vitro activity against coxsackie A- 21; format: functional
Echovirus [27] = experiment: In vitro activity against echovirus-9 (Barty); format: functional
Coxsackievirus [28] = experiment: In vitro activity against coxsackie A- 9; format: functional
Echovirus [29] = experiment: In vitro activity against echovirus-30
Coxsackievirus [30] = experiment: In vitro activity against coxsackie A- 11; format: functional
Enterovirus [31] = experiment: Estimation by using phi 21 in combination with log P of compound 13 determined via RPHPLC-retention time procedure; format: functional
Outline: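 Values estimated by adding substituent π constants to the measured log P of a reference analogue. That reference log P came from reversed-phase HPLC retention times, with mobile phase at pH 7.4 and n = 3.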

Echovirus [32] = experiment: In vitro activity against echovirus-3; format: functional
Coxsackievirus [33] = experiment: In vitro activity against coxsackie A- 21
Enterovirus [34] = experiment: Minimum inhibitory concentration against rhinovirus serotype 14; format: functional; outline: as §1

| SMILES | MIC (Enterovirus [1]; Enterovirus, read-out: MIC) [µM] | MIC (Enterovirus [3]) [µM] | MIC (Enterovirus [4]) [µM] | MIC (Enterovirus [5]) [µM] | MIC (Enterovirus [6]; Enterovirus, read-out: MIC) [µM] | MIC (Enterovirus [7]) [µM] | MIC (Enterovirus [8]) [µM] | MIC80 (Enterovirus [9]) [µM] | MIC (Enterovirus [10]) [µM] | MIC (Enterovirus [11]) [µM] | MIC (Enterovirus [12]; Enterovirus, read-out: MIC) [µM] | further results |
| --- | --- | --- | --- | --- | --- | --- | --- | --- | --- | --- | --- | --- |
| Cc1cc(CCCCCOc2c(Cl)cc(C3=NCCO3)cc2C(F)(F)F)on1 | 1 (≈ 0.417 µg/mL) | 0.8 (≈ 0.333 µg/mL) | 0.2 (≈ 0.0834 µg/mL) | 0.5 (≈ 0.208 µg/mL) | 0.2 (≈ 0.0834 µg/mL) | 0.4 (≈ 0.167 µg/mL) | 0.2 (≈ 0.0834 µg/mL) | 1.3 (≈ 0.542 µg/mL) | 0.54 (≈ 0.225 µg/mL) | 1.3 (≈ 0.542 µg/mL) |  | MIC (Enterovirus [2]): 0.05 µM (≈ 0.0208 µg/mL) |
| Cc1cc(CCCCCOc2c(F)cc(C3=NCCO3)cc2F)on1 | 0.12 (≈ 0.042 µg/mL) | 2.3 (≈ 0.806 µg/mL) | 0.13 (≈ 0.0455 µg/mL) | 2.7 (≈ 0.946 µg/mL) |  | 0.5 (≈ 0.175 µg/mL) | 0.1 (≈ 0.035 µg/mL) | 1.9 (≈ 0.666 µg/mL) | 2.69 (≈ 0.942 µg/mL) |  | 0.08 (≈ 0.028 µg/mL) | MIC (Enterovirus [1]): 0.1 µM (≈ 0.035 µg/mL); MIC (Enterovirus [6]): 0.5 µM and 0.2 µM; MIC (Enterovirus [13]): 6.6 µM (≈ 2.31 µg/mL); MIC (Enterovirus [14]): 1.1 µM (≈ 0.385 µg/mL) |
| Cc1cc(CCCCCOc2c(Cl)cc(C3=NCCO3)cc2C(C)(C)C)on1 |  |  |  |  |  |  |  |  |  |  |  | MIC (Enterovirus [15]; Enterovirus, read-out: MIC): 12.4 µM (≈ 5.02 µg/mL) |
| Cc1cc(CCCCCOc2c(Cl)cc(C3=NCCO3)cc2Cl)on1 [WIN-54954] | 0.02 (≈ 0.00767 µg/mL) | 0.9 (≈ 0.345 µg/mL) | 0.02 (≈ 0.00767 µg/mL) |  | 0.09 (≈ 0.0345 µg/mL) | 0.3 (≈ 0.115 µg/mL) | 2.6 (≈ 0.997 µg/mL) | 0.3 (≈ 0.115 µg/mL) | 0.7 (≈ 0.268 µg/mL) | 0.02 (≈ 0.00767 µg/mL) | 0.3 (≈ 0.115 µg/mL) | MIC (Enterovirus C [16]): 1.4 µM (≈ 0.537 µg/mL); MIC (Echovirus [17]): 1.4 µM (≈ 0.537 µg/mL); MIC (Echovirus [18]): 0.03 µM (≈ 0.0115 µg/mL); MIC (Enterovirus C [19]): 0.55 µM (≈ 0.211 µg/mL); MIC (Enterovirus C [20]): 0.65 µM (≈ 0.249 µg/mL); MIC (Coxsackievirus [21]): 0.13 µM (≈ 0.0498 µg/mL); MIC (Coxsackievirus [22]): 8.6 µM (≈ 3.3 µg/mL); MIC (Enterovirus [23]; Enterovirus, read-out: MIC): 0.2 µM (≈ 0.0767 µg/mL); MIC (Echovirus [24]): 0.39 µM (≈ 0.149 µg/mL); MIC (Echovirus [25]): 16.2 µM (≈ 6.21 µg/mL); MIC (Coxsackievirus [26]): 0.21 µM (≈ 0.0805 µg/mL); MIC (Echovirus [27]): 2.6 µM (≈ 0.997 µg/mL); MIC (Coxsackievirus [28]): 13.2 µM (≈ 5.06 µg/mL); MIC (Echovirus [29]): 0.08 µM (≈ 0.0307 µg/mL); MIC (Coxsackievirus [30]): 4.8 µM (≈ 1.84 µg/mL); MIC (Enterovirus [31]): 0.7 µM; MIC (Echovirus [32]): 0.18 µM (≈ 0.069 µg/mL); MIC (Coxsackievirus [33]): 0.008 µM (≈ 0.00307 µg/mL) |
| Cc1cc(CCCCCOc2c(Cl)cc(C3=NCCO3)cc2Br)on1 |  | 1.8 (≈ 0.77 µg/mL) | 0.04 (≈ 0.0171 µg/mL) | 0.6 (≈ 0.257 µg/mL) | 0.08 (≈ 0.0342 µg/mL) | 0.4 (≈ 0.171 µg/mL) | 0.09 (≈ 0.0385 µg/mL) | 0.5 (≈ 0.214 µg/mL) | 0.61 (≈ 0.261 µg/mL) | 0.02 (≈ 0.00855 µg/mL) | 0.3 (≈ 0.128 µg/mL) | MIC (Enterovirus [12]): 0.2 µM (≈ 0.0855 µg/mL) |
| Cc1cc(CCCCCOc2ccc(C3=NCCO3)cc2)on1 | 0.4 (≈ 0.126 µg/mL) | 15 (≈ 4.72 µg/mL) | 1.1 (≈ 0.346 µg/mL) | 5.2 (≈ 1.63 µg/mL) | 0.3 (≈ 0.0943 µg/mL) | 1.5 (≈ 0.472 µg/mL) |  | 7 (≈ 2.2 µg/mL) | 5.16 (≈ 1.62 µg/mL) |  | 1.2 (≈ 0.377 µg/mL) | MIC (Enterovirus [2]): inactive; MIC (Enterovirus [12]): inactive; MIC (Enterovirus [15]): 7 µM (≈ 2.2 µg/mL); MIC (Enterovirus [15]; Enterovirus, read-out: MIC): 9.9 µM (≈ 3.11 µg/mL); MIC (Enterovirus [14]): 0.9 µM (≈ 0.283 µg/mL); MIC (Enterovirus [14]; Enterovirus, read-out: MIC): 0.7 µM (≈ 0.22 µg/mL) |
| Cc1cc(CCCCCOc2c(C)cc(C3=NCCO3)cc2Cl)on1 |  | 1.9 (≈ 0.689 µg/mL) | 0.04 (≈ 0.0145 µg/mL) | 0.7 (≈ 0.254 µg/mL) |  | 0.6 (≈ 0.218 µg/mL) | 0.7 (≈ 0.254 µg/mL) | 0.9 (≈ 0.327 µg/mL) | 0.92 (≈ 0.334 µg/mL) |  | 0.2 (≈ 0.0726 µg/mL) | MIC (Enterovirus [34]): 0.6 µM (≈ 0.218 µg/mL); MIC (Enterovirus [23]): 0.6 µM (≈ 0.218 µg/mL); MIC (Enterovirus [23]; Enterovirus, read-out: MIC): 0.4 µM (≈ 0.145 µg/mL); MIC (Enterovirus [14]; Enterovirus, read-out: MIC): 0.06 µM (≈ 0.0218 µg/mL) |
